According to ChEMBL document CHEMBL3085764, “Azole-carbodithioate hybrids as vaginal anti-Candida contraceptive agents: design, synthesis and docking studies” (Eur J Med Chem, 2013):
≈ marks a conversion by molar mass, not a printed value.

Experiments:
Sporothrix schenckii = experiment: Antifungal activity against Sporothrix schenckii after 48 hrs by broth microdilution technique; type: functional, organism-based
In short: (§1)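 MIC by broth microdilution following NCCLS guidelines, in RPMI 1640 buffered with MOPS. Starting inoculum 1-5 × 10^3 CFU/mL. Plates incubated at 35 °C. MIC and IC50 read spectrophotometrically at 492 nm after 48 h.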

Candida albicans [1] = experiment: Antifungal activity against Candida albicans clinical isolate CDRI after 48 hrs by broth microdilution technique; type: functional, organism-based; in short: as §1
Candida albicans [2] = experiment: Antifungal activity against Candida albicans ATCC 10231 after 48 hrs by broth microdilution technique; type: functional, organism-based; conditions: ATCC 10231, 48 h; in short: as §1
Candida parapsilosis = experiment: Antifungal activity against Candida parapsilosis ATCC 22019 after 48 hrs by broth microdilution technique; type: functional, organism-based; conditions: Lodderomyces parapsilosis, ATCC 22019, 48 h; in short: as §1
[3] = tested on: Trichophyton mentagrophytes; experiment: Antifungal activity against Trichophyton mentagrophytes after 48 hrs by broth microdilution technique; type: functional, organism-based; in short: as §1
[4] = Spermicidal activity in human semen assessed as sperm immobilization at 1.0 % w/v up to 30 seconds by phase contrast microscopy; type: functional
Cryptococcus neoformans = experiment: Antifungal activity against Cryptococcus neoformans after 48 hrs by broth microdilution technique; type: functional, organism-based; in short: as §1
HeLa = experiment: Cytotoxicity against human HeLa cells after 5 hrs by LDH assay
[5] = Growth inhibition of Lactobacillus acidophilus after 72 hrs by colony counting method
In short: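 Rogosa SL agar plates (7.5%, 0.132% acetic acid), with or without compound, inoculated with L. acidophilus (~70 […]/10 cm²). Incubated 72 h at 37 °C in 5% CO2/95% air. Colony number and size recorded. Value = average colony size (% of control) × colony number / 100.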

Candida albicans [6] = experiment: Antifungal activity against Candida albicans clinical isolate after 48 hrs by broth microdilution technique; type: functional, organism-based; in short: as §1
Klebsiella pneumoniae = experiment: Antibacterial activity against Klebsiella pneumoniae after 48 hrs by broth microdilution technique; type: functional
In short: (§2)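 Broth microdilution following NCCLS guidelines in Mueller Hinton broth. Inoculum held at 1-5 × 10^3 cfu/mL. Plates incubated at 35 °C in a moist, dark chamber for 48 h. MIC and IC50 read spectrophotometrically at 492 nm.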

Candida albicans [7] = experiment: Antifungal activity against Candida albicans MTCC 183 after 48 hrs by broth microdilution technique; type: functional, organism-based; conditions: MTCC 183, 48 h; in short: as §1
Escherichia coli = experiment: Antibacterial activity against Escherichia coli ATCC 9637 after 48 hrs by broth microdilution technique; type: functional; conditions: ATCC 9637, 48 h; in short: as §2
Trichomonas vaginalis = experiment: Trichomonacidal activity against Trichomonas vaginalis after 48 hrs by trypan blue exclusion assay; type: functional; conditions: read-out: MEC
In short: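 T. vaginalis in log phase, grown in TYM with 10% FCS, vitamin mixture and penicillin/streptomycin at 37 °C. DMSO stocks ([…]) serially diluted in TYM down to 0.1 µg/mL; DMSO/TYM vehicle controls. 5 × 10^4 trophozoites added and incubated anaerobically at 37 °C. Viability checked by trypan blue from 3 to 48 h. MIC = lowest concentration killing all cells by 48 h. Three repeats.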

[8] = Spermicidal activity in human semen assessed as sperm immobilization at 0.1 % w/v up to 30 seconds by phase contrast microscopy; type: functional
Candida albicans [9] = experiment: Antifungal activity against Candida albicans after 48 hrs by broth microdilution technique; type: functional, organism-based; in short: as §1
Staphylococcus aureus = experiment: Antibacterial activity against Staphylococcus aureus ATCC 25923 after 48 hrs by broth microdilution technique; type: functional; conditions: ATCC 25923, 48 h; in short: as §2
Pseudomonas aeruginosa = experiment: Antibacterial activity against Pseudomonas aeruginosa ATCC BAA-427 after 48 hrs by broth microdilution technique; type: functional; conditions: ATCC BAA-427, 48 h; in short: as §2
Aspergillus fumigatus = experiment: Antifungal activity against Aspergillus fumigatus after 48 hrs by broth microdilution technique; type: functional, organism-based; in short: as §1

Row | Compound | IC50 (Sporothrix schenckii) [µg/mL] | IC50 (Candida albicans [1]) [µg/mL] | IC50 (Candida albicans [2]) [µg/mL] | IC50 (Candida parapsilosis) [µg/mL] | IC50 [3] [µg/mL] | IC50 (Cryptococcus neoformans) [µg/mL] | IC50 (Candida albicans [6]) [µg/mL] | MIC (Klebsiella pneumoniae) [µg/mL] | IC50 (Candida albicans [7]) [µg/mL] | MIC (Escherichia coli) [µg/mL] | IC50 (Candida albicans [9]) [µg/mL] | MIC (Staphylococcus aureus) [µg/mL] | MIC (Pseudomonas aeruginosa) [µg/mL] | IC50 (Aspergillus fumigatus) [µg/mL] | Activity [4] [%] | IC50 (HeLa) [µg/mL] | IC50 [5] [µg/mL] | minimal effective concentration (Trichomonas vaginalis) [µg/mL] | Activity [8] [%]
1 | CCCCSC(=S)n1cnc2ccccc21 | > 50 | 37.4 (≈ 149 µM) | > 50 | > 50 | 1.4 (≈ 5.59 µM) | > 50 | > 50 | ≥ 50 | 21.8 (≈ 87.1 µM) | ≥ 50 | 6.39 (≈ 25.5 µM) | ≥ 50 | ≥ 50 | > 50 | 100 | – | – | > 200 | 0
2 | CCCCCCCCSC(=S)n1cnc2ccccc21 | > 50 | > 50 | > 50 | > 50 | > 50 | > 50 | > 50 | ≥ 50 | > 50 | ≥ 50 | > 50 | ≥ 50 | ≥ 50 | > 50 | 95 | – | – | > 200 | 0
3 | CCCCCCCCCc1ccc(OCCOCCOCCOCCOCCOCCOCCOCCOCCO)cc1 [NONOXYNOL 9] | – | – | – | – | – | – | – | – | – | – | – | – | – | – | 100 | 37 (≈ 60 µM) | 21 (≈ 34 µM) | 37.4 | 100

Second part, led by results:

Row | IC50 (Sporothrix schenckii) [µg/mL] | IC50 (Candida albicans [1]) [µg/mL] | IC50 (Candida albicans [2]) [µg/mL] | IC50 (Candida parapsilosis) [µg/mL] | IC50 [3] [µg/mL] | IC50 (Cryptococcus neoformans) [µg/mL] | IC50 (Candida albicans [6]) [µg/mL] | MIC (Klebsiella pneumoniae) [µg/mL] | IC50 (Candida albicans [7]) [µg/mL] | MIC (Escherichia coli) [µg/mL] | IC50 (Candida albicans [9]) [µg/mL] | MIC (Staphylococcus aureus) [µg/mL] | MIC (Pseudomonas aeruginosa) [µg/mL] | IC50 (Aspergillus fumigatus) [µg/mL] | Compound | Activity [4] [%] | IC50 (HeLa) [µg/mL] | IC50 [5] [µg/mL] | minimal effective concentration (Trichomonas vaginalis) [µg/mL] | Activity [8] [%]
4 | > 50 | 6.17 (≈ 30.8 µM) | 3.5 (≈ 17.5 µM) | 1.94 (≈ 9.68 µM) | > 50 | 3.79 (≈ 18.9 µM) | 1.53 (≈ 7.64 µM) | ≥ 50 | 5.41 (≈ 27 µM) | ≥ 50 | 1.29 (≈ 6.44 µM) | ≥ 50 | ≥ 50 | – | CCCCSC(=S)n1ccnc1 | 100 | 48.7 (≈ 243 µM) | 45.64 (≈ 228 µM) | > 200 | 80
5 | 5.71 (≈ 26.6 µM) | 7.64 (≈ 35.6 µM) | 5.09 (≈ 23.7 µM) | > 50 | 2.02 (≈ 9.42 µM) | 5.57 (≈ 26 µM) | 2.12 (≈ 9.89 µM) | ≥ 50 | 4.69 (≈ 21.9 µM) | ≥ 50 | 1.34 (≈ 6.25 µM) | ≥ 50 | ≥ 50 | 23.8 (≈ 111 µM) | CCCCSC(=S)n1ccnc1C | 100 | 85.5 (≈ 399 µM) | 220 (≈ 1030 µM) | > 200 | 0
6 | 4.34 (≈ 27.3 µM) | > 50 | 38 (≈ 239 µM) | > 50 | > 50 | > 50 | > 50 | ≥ 50 | 31.2 (≈ 196 µM) | ≥ 50 | 1.43 (≈ 8.98 µM) | ≥ 50 | ≥ 50 | > 50 | CSC(=S)n1cncn1 | 100 | 53.7 (≈ 337 µM) | 39.54 (≈ 248 µM) | > 200 | 0
